NPY-Y1 antag – NPY-Y1 receptor antagonists, primary screen, cell-based; Neuropeptide Y receptor type 1 (Homo sapiens), P25929; HEK293-CNG Y1 cells, membrane potential fluorescence; NPY at EC95, then isoproterenol; inhibition, % at 3.6 µM; 200,000 tested, 1% active; AID 1040, 2008;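 active = inhibition above the campaign mean inhibition of all tested compounds plus 3 SD, cut at about 20% in these data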;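 note: 0% = DMSO wells given NPY plus isoproterenol and 100% = isoproterenol alone without NPY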
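Test system – HEK293 Y1/CNG channel cell line · Also added – NPY agonist 25 nM, then isoproterenol 1 µM plus Ro 20-1724 25 µM · Compound dosing – one concentration, 3.6 µM, in 0.4% DMSO · Schedule – compound incubation 1 h at room temperature, readout 45 min post-stimulation · Technique – fluorescence, membrane potential probe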
NPY-Y2 PAM-ag – NPY-Y2 potentiators or agonists, primary screen, cell-based. Neuropeptide Y receptor type 2 (Homo sapiens), P49146. cells expressing NPY-Y2, potentiator/agonist read-out. activation, % at 3.6 µM. 220,000 tested, 0.45% active. AID 1359, 2008; in the data active = activation above about 27%;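 note: cells stimulated with NPY near EC25 plus isoproterenol at EC100; 0% = vehicle plus submaximal agonist and 100% = vehicle plus saturating agonist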
Target sequence (P49146 whole entry, looked up): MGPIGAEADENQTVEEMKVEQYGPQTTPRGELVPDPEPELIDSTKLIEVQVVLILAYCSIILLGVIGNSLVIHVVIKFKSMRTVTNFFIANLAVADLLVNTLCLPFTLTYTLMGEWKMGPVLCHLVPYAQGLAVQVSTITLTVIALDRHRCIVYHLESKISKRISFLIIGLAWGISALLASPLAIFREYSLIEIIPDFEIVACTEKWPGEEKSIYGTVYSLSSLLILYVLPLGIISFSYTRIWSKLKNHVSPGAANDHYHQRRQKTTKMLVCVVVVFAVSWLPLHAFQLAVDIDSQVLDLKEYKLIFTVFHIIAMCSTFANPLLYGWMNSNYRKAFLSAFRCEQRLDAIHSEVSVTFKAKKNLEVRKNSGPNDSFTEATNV
NPY Y2 blocker – NPY-Y2 receptor antagonists, primary screen, cell-based; Neuropeptide Y receptor type 2 (Homo sapiens), P49146; NPY-Y2 expressing cells, antagonist mode; inhibition, % at 2.7 µM; 140,000 tested, 0.99% active; in the data active = inhibition above about 17%;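 note: 0% = vehicle with agonist challenge and 100% = reference antagonist with challenge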
NPY1 pot ag – NPY-Y1 receptor potentiators or agonists, primary screen, cell-based; Neuropeptide Y receptor type 1 (Homo sapiens), P25929; AID 1304, 2008; NPY-Y1 expressing cells, potentiator/agonist activation; 220,000 tested, 0.37% active; activation, % at 3.6 µM; in the data active = activation above about 33%, passing the limit was not always enough;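 note: cells stimulated with NPY at EC10 then isoproterenol at EC100; 0% = low agonist plus stimulus and 100% = saturating agonist plus stimulus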
NPY-Y1 antag ct – NPY-Y1 receptor antagonists, selectivity check, counter-screen for NPY-Y2 antagonist project, cell-based; shares compounds with NPY Y2 blocker; cell-based NPY-Y1 antagonism counterscreen; inhibition, % at 3.6 µM; 710 tested, 19% active; AID 1256, 2008; in the data active = inhibition above about 20%;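 note: cells challenged with NPY then isoproterenol with cAMP sensed through a CNG channel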
NPY-Y2 ant conf – NPY-Y2 receptor antagonists, retest of hits, confirmation, HEK293-CNG cells, membrane potential fluorescence, triplicate; 710 tested, 32% active; HEK293 NPY-Y2 CNG channel; AID 1257, 2008; shares compounds with NPY Y2 blocker; inhibition, % at 2.8 µM;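 active = mean inhibition of triplicate wells above the hit cutoff set in the primary screen, cut at about 17% in these data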;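 note: 0% = DMSO with NPY challenge and 100% = BIIE0246 high control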
* hit, by the source's call; . = not tested or not shown. Compounds with a hit are over-represented: about 1.8% of the library has one in this group of screens.

SMILES | NPY-Y1 antag | NPY-Y2 PAM-ag | NPY Y2 blocker | NPY1 pot ag | NPY-Y1 antag ct | NPY-Y2 ant conf
CC[n+]1c(/C=C(\C)SC)sc2ccccc21 | -4 | -1 | 2 | 10 | . | .
O=C(Nc1cccc(S(=O)(=O)N2CCCCC2)c1)c1ccc2ccccc2n1 | 9 | -9 | 20* | -9 | 10 | 13
CCOc1c(Nc2ccc(C(C)C)cc2)c(=O)c1=O | . | -20 | . | -14 | . | .
Cc1cccc(NC(=S)NNC(=S)NCc2ccccc2)c1 | 10 | -7 | 29* | 19 | 17 | 22*
O=C(CSCc1c(Cl)cccc1Cl)Nc1ccccc1-c1ccccc1 | 11 | 3 | 37* | 10 | 12 | 24*
CCCCNC(=O)CN1C(=O)C(CC)Oc2ccc(Cl)cc21 (stereo unspecified) | 17 | -23 | 22* | -28 | 7 | 7
COc1ccccc1NC1C=CS(=O)(=O)C1 (stereo unspecified) | -3 | 8 | 2 | 9 | . | .
CN(C(=O)Nc1cnccc1C(F)(F)F)C1CCCCC1 | . | 7 | . | 2 | . | .
COc1ccc(Cn2c(/C=C/c3ccccc3)nc3ccccc32)cc1 | 16 | -45 | 36* | -59 | 14 | 24*
O=c1c2ccccc2nc(SCc2cccc(F)c2)n1Cc1ccco1 | 18 | -2 | 19* | -21 | 9 | 13
Cc1c(Nc2scc(-c3ccccc3)[n+]2-c2ccccc2)c(=O)n(-c2ccccc2)n1C | 5 | 12 | . | 22 | . | .
COc1ccccc1NC(=O)c1ccc(NC(=O)Cc2n[nH]c(=O)c3ccccc23)cc1 | . | -15 | . | -9 | . | .
CCCCCCNC(=O)c1cc(-c2ccco2)nc2ccccc12 | 57* | -123 | 66* | -149 | . | .
O=C(COC(=O)c1ccc(S(=O)(=O)Nc2ccccc2)cc1)NCc1ccco1 | 4 | 2 | -1 | 24 | . | .
CC(C)CCNC(=O)c1cc(-c2ccco2)nc2ccccc12 | 19 | -112 | 33* | -149 | 40* | 40*
O=C(CSCc1nc2ccccc2[nH]1)N1CCN(c2ccc(F)cc2)CC1 | -6 | 13 | -2 | -4 | . | .
COc1ccc(OCC(=O)Nc2ccccc2OC)cc1 | -1 | 6 | 5 | -4 | . | .
CCOc1nc(SCCOc2ccccc2)nc(N(C)C)n1 | 0 | -8 | 23* | -20 | 10 | 13
CCCC[C@@H]1C[C@H]1[C@@H](NC(=O)c1cccs1)c1ccc(Cl)cc1 | 2 | 1 | 18* | -46 | 13 | 17
CC(=O)c1ccc(N2Cc3ccccc3/C2=N\C(=O)Nc2ccc(Cl)cc2)cc1 | 6 | 6 | 24* | 15 | 109* | 151*
CC(C)(C)CC(=O)Nc1nnc(SCC(=O)Nc2ccccc2F)s1 | 21* | -16 | . | -1 | . | .
Cc1ccc(-c2noc(-c3ccoc3C)n2)cc1 | 6 | -2 | . | 6 | . | .
CN(C)c1ccc(N=Nc2ccccc2C(=O)OCC(=O)NCC2CCCCC2)cc1 | -13 | 54* | -5 | 59* | . | .
O=C(Nc1cccc(S(=O)(=O)N2CCCC2)c1)c1ccc2ccccc2n1 | 12 | -16 | . | -4 | . | .
COC(=O)Cn1c(=O)c(C(=O)CCl)c(N)n(Cc2ccccc2)c1=O | . | -12 | . | 15 | . | .
SMILES | NPY-Y1 antag | NPY-Y2 PAM-ag | NPY Y2 blocker | NPY1 pot ag | NPY-Y1 antag ct | NPY-Y2 ant conf
COc1ccc(NC(=O)c2ccc(COc3ccc(C)cc3)o2)cc1 | 9 | -19 | . | -18 | . | .
Cc1ccc(-c2nc(=S)c3c(n2Cc2ccco2)CC(C)(C)OC3)cc1 | 17 | 1 | 18* | -12 | 21* | 8
Clc1ccccc1-c1nc2ccccc2c2nc3ccccc3n12 | 0 | -4 | 18* | -9 | 17 | 13
Brc1ccc(-c2csc(-c3c[nH]c4ccccc34)n2)cc1 | -5 | 11 | -3 | 5 | . | .
CCOC(=O)c1c(NC(=O)CSc2nc3nc(C)cc(C)n3n2)sc(CC)c1C | -2 | 8 | -2 | 27 | . | .
Cc1ccc(SCC(=O)NC(=O)Nc2ccc3c(c2)OCCO3)cc1C | 1 | 1 | 19* | -28 | 8 | 14

Screens: PubChem, The Scripps Research Institute Molecular Screening Center
